Screening results (PubChem BioAssay)
OX1R antag-1 – antagonists of human orexin 1 receptor (OX1R). Orexin/Hypocretin receptor type 1 (Homo sapiens), O43613. OX1R-expressing cells, FRET antagonist read-out. inhibition, % at 6.6 µM. hit rate 1.8% among 330,000. AID 485270, 2010; in the data active means inhibition mostly above about 38%, no sharp cut-off; inactive means mostly below about 40%
Target sequence (O43613 whole entry, looked up): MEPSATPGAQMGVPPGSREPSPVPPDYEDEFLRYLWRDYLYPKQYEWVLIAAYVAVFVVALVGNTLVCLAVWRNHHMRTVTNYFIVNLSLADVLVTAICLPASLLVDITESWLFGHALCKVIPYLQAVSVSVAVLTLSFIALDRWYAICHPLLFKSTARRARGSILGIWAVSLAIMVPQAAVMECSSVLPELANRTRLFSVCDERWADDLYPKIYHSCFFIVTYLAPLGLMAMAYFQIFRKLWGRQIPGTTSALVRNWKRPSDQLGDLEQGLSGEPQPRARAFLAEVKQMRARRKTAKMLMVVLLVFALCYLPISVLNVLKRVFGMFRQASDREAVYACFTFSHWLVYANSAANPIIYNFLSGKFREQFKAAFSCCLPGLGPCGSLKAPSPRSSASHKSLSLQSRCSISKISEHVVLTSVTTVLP
CHO parental Ca – ATP-evoked calcium signal inhibitors, parental CHO, primary screen, counter-screen for OX1R antagonist project, cell-based, fluorescence, Fluo-8 calcium dye | parental CHO-K1, ATP-induced calcium, Fluo-8 fluorescence | inhibition, % at 5.6 µM | hit rate 0.63% among 330,000;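 active means inhibition above that plate's mean sample inhibition plus 3 SD, cut at about 26% in these data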
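Material: Parental CHO cells | Reagent: ATP | Compound dosing: Single nominal dose of 5.6 µM per compound | Detection: Intracellular calcium via Fluo-8 no-wash fluorescent dye | Read-out: % inhibition of ATP-induced calcium mobilization | Benchmarks: Low control ATP plus DMSO, high control DMSO only | Replicates: Singlicate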
M1 PAM parental – nonselective calcium activators in parental CHO-K1 cells, primary screen, counter-screen for M1 PAM project, cell-based, Fluo-8 calcium fluorescence, full deck, 1536-well; ATP EC20; 0% at ATP EC20, 100% at ATP max; activation, % at 3 µM; hit rate 0.02% among 360,000; AID 602247, 2012;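 active means activation above the run cutoff, the mean activation of all test compounds plus 3 SD, cut at about 40% in these data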;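 further: peak over basal fluorescence ratio in a 140 s read after ATP addition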
CHO-K1 Ca antag – nonselective inhibitor or artifact in parental CHO-K1 cells; ATP-induced calcium, Fluo-8 fluorescence; inhibition, % at 3 µM; hit rate 0.6% among 360,000;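 active means inhibition above a per-plate cutoff, the plate's mean sample inhibition plus 3 SD, cut at about 24% in these data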
M1 ag parental – counter-screen for M1 agonists: effect in parental CHO-K1 cells | Fluo-8 calcium fluorescence; scaled to maximal ATP response, vehicle zero | activation, % at 3 µM | hit rate 0.48% among 360,000 | AID 602248, 2012; in the data active means activation above about 15%;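 further: untransfected CHO-K1 host cells lacking M1 receptor as counterscreen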
OX1R antag-2 – OX1R (HCRTR1) antagonists, primary screen, fluorescence, CHO/OX1R cells, Fluo-8 calcium, orexin A; hit rate 0.43% among 330,000; Orexin/Hypocretin receptor type 1 (Homo sapiens), O43613; AID 434989, 2010; Fluo-8 calcium fluorescence; inhibition, % at 5 µM;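 active means inhibition above its plate's threshold, mean inhibition of all tested compounds on the plate plus 3 SD, cut at about 37% in these data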
Hits are given with their value; - = inactive; . = no result given. The list is not random: actives were taken first. Their share in the collection is about 2.9%.

SMILES	OX1R antag-1	CHO parental Ca	M1 PAM parental	CHO-K1 Ca antag	M1 ag parental	OX1R antag-2
CCCc1cc(=O)oc2cc(C)cc(OCC(=O)N3CCC(C(=O)O)CC3)c12	-	-	-	-	-	-
COc1ccc(CCN2CC(C(=O)Nc3cc(F)ccc3F)CC2=O)cc1OC (centres undefined)	-	-	-	-	-	-
Cc1cccc(N2CCN(S(=O)(=O)c3ccc4c(c3)C(C)(C)C(=O)N4C)CC2C)c1 (centres undefined)	-	-	-	-	-	-
CCOc1ccc(S(=O)(=O)Nc2ccc(C(=O)N3CC(C)OC(C)C3)cc2)cc1 (centres undefined)	-	-	-	-	17	-
O=C(c1cc2nc(-c3ccccc3)cc(-c3ccccc3)n2n1)N1CCCC1	-	-	-	-	16	-
NS(=O)(=O)c1ccc(-n2cccc2C=O)cc1	-	-	-	-	18	-
Cc1ccccc1OCCNc1cc(N2CCCCC2)ccc1[N+](=O)[O-]	-	37	-	-	-	-
Cc1ccccc1NC(=O)C1CCCN1S(=O)(=O)c1cccc2cccnc12 (centres undefined)	43	-	-	-	-	-
FC(F)(F)c1cc(-c2cccs2)nc2ncnn12	62	-	-	-	-	-
Nc1c(C(=O)CSc2nnc(-c3ccccc3)o2)c(=O)[nH]c(=O)n1C1CC1	-	-	-	-	-	-
O=C(Nc1ccccc1F)c1ccc(CNS(=O)(=O)c2cccc(C(F)(F)F)c2)cc1	-	69	-	-	-	-
O=C(NC1CCCCC1)c1ccc2c(c1)S(=O)(=O)c1ccccc1C2=O	-	-	-	-	-	-
COc1ccc(CNC(=O)c2cnn3c(C(F)F)cc(C)nc23)cc1OC	-	-	-	26	-	-
CCOC(=O)N(C)c1c(CC)nc2c(OCc3ccccc3C)cccn12	.	.	-	-	-	.
CN1Cc2c(N3CCOCC3)nc3sc(C(=O)c4ccc(Br)cc4)c(N)c3c2CC1(C)C	-	35	-	-	-	-
CCOc1ccc(CCNC(=O)CSc2nnnn2C)cc1OCC	-	-	-	-	16	-
O=C(Nc1nnc(-c2cccs2)o1)c1cccc(C(F)(F)F)c1	-	-	-	-	32	-
CC(=O)c1ccc(N2CCN(S(=O)(=O)c3ccc4c(c3)CC(C)N4C(=O)C3CC3)CC2)cc1 (centres undefined)	-	-	-	-	-	-
CN(C)c1ccc(NC(=O)c2cccc(C(=O)Nc3ccc(N(C)C)cc3)n2)cc1	-	-	-	28	-	-
Oc1ccc(Br)cc1-c1cc(-c2ccc(Cl)cc2)n[nH]1	-	50	-	-	-	-
CCCCN(Cc1nc2ccccc2c(=O)[nH]1)C(=O)COc1ccc(F)cc1Cl	-	-	-	-	-	-
CC(C)n1c(=N)c(C(=O)NCCc2ccccc2)cc2c(=O)n3ccccc3nc21	55	-	-	-	-	-
CCOC(=O)C1CCN(S(=O)(=O)c2cn(C)c(C)n2)CC1	-	-	-	-	-	-
CC(=O)N1CCN(c2ccc([N+](=O)[O-])c(NCc3cccnc3)c2)CC1	42	-	-	-	-	-
O=C(Nc1ccc([N+](=O)[O-])cn1)c1ccc(Br)o1	64	-	-	-	-	-
SMILES	OX1R antag-1	CHO parental Ca	M1 PAM parental	CHO-K1 Ca antag	M1 ag parental	OX1R antag-2
CN(C)c1ccc(-c2nnc(-c3ccccc3F)o2)cc1	51	-	-	-	19	-
Cc1nc(S/C(=C/c2ccc(-c3cc(Cl)ccc3C)o2)C(=O)O)n[nH]1	-	-	-	-	-	-
CCc1ccc(CNC(=O)c2cc3c(C)nc4ccccc4c3o2)cc1	79	46	-	-	-	-
O=C(NCC1CCCCC1)c1ccc2sc([C@H]3C[C@H](O)[C@@H](CO)O3)nc2c1	.	.	-	35	-	.
CC(C)(C)c1ccc(C(=O)CCC(=O)OCC(=O)NCCc2ccc(S(N)(=O)=O)cc2)cc1	-	-	-	-	20	-
Cc1ccc(C(=O)Nc2cccc(-c3cn4ccccc4n3)c2)cc1	-	-	-	-	-	-
CC[C@H](C)[C@H](NC(=O)c1ccc(Cl)cc1)C(=O)OCC(=O)c1ccc2c(c1)NC(=O)CO2	-	83	-	-	-	59
COc1ccc(C(=O)OCC(=O)N2c3ccccc3CC2C)cc1S(=O)(=O)N1CCOCC1 (centres undefined)	.	.	-	-	-	.
CCN(Cc1nc2cc(Cl)ccc2c(=O)[nH]1)C(=O)c1ccc(C)c(NC(=O)c2ccco2)c1	76	-	-	-	-	-
CCN(C(=O)c1cc(S(=O)(=O)N2CCCCC2)c[nH]1)c1ccc(OC)cc1	-	-	-	-	-	-
COc1c(O)cc2c(c1O)[C@@H]1O[C@H](CO)[C@@H](O)[C@H](O)[C@H]1OC2=O	-	-	-	-	-	-
